Active and inactive are the calls of the source. No cut-off for these calls is given here.
Key:
[1] = target: T1, P2X purinoceptor 1 (Rattus norvegicus) (UniProt P47824); assay: Inhibition of inward ion current elicited by ATP at P2X1 receptor expressed in Xenopus oocytes at 10 uM; format: functional, cell-based; conditions: Oocyte
T1 sequence (whole entry): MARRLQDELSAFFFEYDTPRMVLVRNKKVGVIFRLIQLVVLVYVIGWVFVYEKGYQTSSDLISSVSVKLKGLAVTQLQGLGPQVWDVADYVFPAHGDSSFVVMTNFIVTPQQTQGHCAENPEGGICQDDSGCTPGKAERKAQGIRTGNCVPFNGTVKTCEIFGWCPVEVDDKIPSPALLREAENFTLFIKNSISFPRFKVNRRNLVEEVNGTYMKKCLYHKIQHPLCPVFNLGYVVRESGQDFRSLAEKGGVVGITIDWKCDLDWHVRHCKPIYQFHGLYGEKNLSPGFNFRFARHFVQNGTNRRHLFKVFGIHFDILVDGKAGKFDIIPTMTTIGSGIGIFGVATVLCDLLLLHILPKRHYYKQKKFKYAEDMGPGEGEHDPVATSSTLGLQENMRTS

[2] = target: P2Y purinoceptor 1 (Meleagris gallopavo, UniProt P49652); assay: Inhibition of 10 nM 2-MeS-ADP-stimulated phospholipase C in turkey erythrocyte membranes using [3H]inositol; format: functional, cell membranes
In short: (§1)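 Turkey erythrocytes labelled 18-24 h at 37 °C with 2-[³H]myo-inositol in inositol-free DMEM, then lysed hypotonically (5 mM sodium phosphate pH 7.4, 5 mM MgCl₂, 1 mM EGTA) to make ghosts. Ghosts were incubated 5 min at 30 °C in pH 7.0 Hepes/KCl buffer with 1 µM GTPγS and 10 nM 2-MeSADP. Total [³H]inositol phosphates were measured by anion-exchange chromatography; 3-8 independent determinations.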

[3] = target: T2, P2X purinoceptor 3 (Rattus norvegicus, UniProt P49654); assay: Inhibition of inward ion current elicited by ATP was determined at recombinant P2X3 receptor expressed in Xenopus oocytes; format: functional, cell-based, Oocyte
T2 sequence (P49654 whole entry): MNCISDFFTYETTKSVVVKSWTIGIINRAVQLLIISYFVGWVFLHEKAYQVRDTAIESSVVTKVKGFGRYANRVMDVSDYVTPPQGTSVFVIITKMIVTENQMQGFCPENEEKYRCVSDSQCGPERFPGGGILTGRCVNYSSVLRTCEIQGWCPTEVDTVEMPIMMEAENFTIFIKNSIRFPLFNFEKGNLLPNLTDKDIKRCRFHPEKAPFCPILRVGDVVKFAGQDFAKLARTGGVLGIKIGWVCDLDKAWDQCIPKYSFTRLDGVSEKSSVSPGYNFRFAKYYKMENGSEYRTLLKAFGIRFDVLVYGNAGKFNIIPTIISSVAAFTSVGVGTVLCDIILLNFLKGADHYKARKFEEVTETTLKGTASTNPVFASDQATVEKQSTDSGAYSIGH

[4] = target: T3, P2X purinoceptor 1 (Rattus norvegicus, UniProt P47824); assay: Inhibition of inward ion current elicited by ATP at P2X1 receptor expressed in Xenopus oocytes; format: functional, cell-based, Oocyte
T3 sequence (P47824 whole entry): T1 sequence (whole entry)

[5] = target: T4, P2X purinoceptor 2 (Rattus norvegicus, UniProt P49653); assay: Inhibition of inward ion current elicited by ATP at P2X2 receptor expressed in Xenopus oocytes; format: functional, cell-based, Oocyte
T4 sequence (P49653 whole entry): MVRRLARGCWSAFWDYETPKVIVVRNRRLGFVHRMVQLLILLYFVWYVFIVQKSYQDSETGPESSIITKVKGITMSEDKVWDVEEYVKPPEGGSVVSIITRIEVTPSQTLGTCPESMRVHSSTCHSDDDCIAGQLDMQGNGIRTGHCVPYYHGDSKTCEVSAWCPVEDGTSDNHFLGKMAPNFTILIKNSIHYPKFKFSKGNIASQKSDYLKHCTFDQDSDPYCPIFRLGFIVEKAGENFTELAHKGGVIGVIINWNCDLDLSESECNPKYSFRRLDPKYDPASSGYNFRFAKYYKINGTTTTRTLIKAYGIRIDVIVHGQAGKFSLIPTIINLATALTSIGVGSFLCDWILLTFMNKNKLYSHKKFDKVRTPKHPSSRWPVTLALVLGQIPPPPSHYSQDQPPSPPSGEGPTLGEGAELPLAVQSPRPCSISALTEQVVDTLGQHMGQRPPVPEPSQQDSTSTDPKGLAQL

[6] = target: T5, P2X purinoceptor 7 (Homo sapiens) (UniProt Q99572); assay: Percent inhibition of ATP-induced K+ efflux (with cations) in adherent HEK293 cells expressing human P2X7 receptor; format: functional, cell-based; conditions: concentration not given here
T5 sequence (whole entry): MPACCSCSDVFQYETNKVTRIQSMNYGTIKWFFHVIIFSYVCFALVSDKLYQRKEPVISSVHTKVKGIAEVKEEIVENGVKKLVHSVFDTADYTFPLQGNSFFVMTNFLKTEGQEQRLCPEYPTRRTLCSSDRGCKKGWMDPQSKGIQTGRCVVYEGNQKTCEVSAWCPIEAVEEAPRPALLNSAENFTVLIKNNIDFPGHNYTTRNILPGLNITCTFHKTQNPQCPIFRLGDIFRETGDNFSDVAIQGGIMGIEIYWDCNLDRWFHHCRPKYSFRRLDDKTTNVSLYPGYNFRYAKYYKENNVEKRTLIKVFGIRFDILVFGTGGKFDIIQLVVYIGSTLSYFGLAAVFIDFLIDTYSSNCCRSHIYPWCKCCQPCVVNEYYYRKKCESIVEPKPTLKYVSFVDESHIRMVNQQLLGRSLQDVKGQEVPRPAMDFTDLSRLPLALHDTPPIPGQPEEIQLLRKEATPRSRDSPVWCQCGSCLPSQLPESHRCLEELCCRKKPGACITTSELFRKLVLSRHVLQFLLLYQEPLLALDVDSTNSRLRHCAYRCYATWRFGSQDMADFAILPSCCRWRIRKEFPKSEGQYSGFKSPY
In short: (§2)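 Adherent HEK293 cells stably expressing human P2X7, grown to 90% confluence, in saline with 1 mM MgCl₂ and 1.5 mM CaCl₂ (pH 7.5). Pretreated with 30 µM compound, then 3 mM ATP for 10 min at 37 °C. Cell K⁺ was extracted in 10% HNO₃ for 2 h and read by atomic absorbance relative to untreated cells. n=3, each in duplicate.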

[7] = target: T5, P2X purinoceptor 7 (Homo sapiens); assay: Percent inhibition of ATP-induced K+ efflux (ethidium influx) in suspended HEK293 cells expressing human P2X7 receptor; format: functional, cell-based; conditions: concentration not given here
In short: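 Trypsinised HEK293 cells stably expressing human P2X7 were suspended in divalent cation-free saline in a stirred cuvette at 37 °C with 20 µM ethidium bromide. Cells were treated with 30 µM compound, then 300 µM ATP.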

[8] = target: T5, P2X purinoceptor 7 (Homo sapiens); assay: Percentage inhibition of ATP-induced K+ efflux (cation free) in adherent HEK293 cells expressing human P2X7 receptor; format: functional, cell-based; conditions: concentration not given here
In short: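 Adherent HEK293 cells stably expressing human P2X7, in divalent cation-free saline (no added MgCl₂ or CaCl₂; pH 7.5). Pretreated with 30 µM compound, then 3 mM ATP for 10 min at 37 °C. Residual cell K⁺ was extracted in 10% HNO₃ for 2 h and measured by atomic absorbance against untreated cells. n=3, each in duplicate.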

[9] = target: T6, P2X purinoceptor 3 (Rattus norvegicus) (UniProt P49654); assay: Inhibition of inward ion current elicited by ATP at recombinant P2X3 receptor expressed in Xenopus oocytes at 10 uM; format: functional, cell-based; conditions: Oocyte
T6 sequence (whole entry): T2 sequence (P49654 whole entry)

[10] = target: P2Y purinoceptor 1 (Meleagris gallopavo) (UniProt P49652); assay: Inhibition of 10 nM 2-MeS-ADP-stimulated phospholipase C in turkey erythrocyte membranes using [3H]inositol; IA means inactive; format: functional, cell membranes; in short: as §1
[11] = target: T1, P2X purinoceptor 1 (Rattus norvegicus); assay: Inhibition of inward ion current elicited by ATP at P2X1 receptor expressed in Xenopus oocytes; IA means inactive; format: functional, cell-based; conditions: Oocyte
[12] = target: T7, P2X purinoceptor 2 (Rattus norvegicus) (UniProt P49653); assay: Inhibition of inward ion current elicited by ATP at P2X2 receptor expressed in Xenopus oocytes; IA means inactive; format: functional, cell-based; conditions: Oocyte
T7 sequence (whole entry): T4 sequence (P49653 whole entry)

[13] = target: T5, P2X purinoceptor 7 (Homo sapiens); assay: Inhibition of ATP-induced K+ efflux (with cations) in adherent HEK293 cells expressing human P2X7 receptor; format: functional, cell-based; conditions: concentration not given here; in short: as §2
[14] = target: T6, P2X purinoceptor 3 (Rattus norvegicus); assay: Inhibition of inward ion current elicited by ATP at P2X3 receptor expressed in Xenopus oocytes; IA means inactive; format: functional, cell-based; conditions: Oocyte

Sequence of P2Y purinoceptor 1 (P49652 whole entry): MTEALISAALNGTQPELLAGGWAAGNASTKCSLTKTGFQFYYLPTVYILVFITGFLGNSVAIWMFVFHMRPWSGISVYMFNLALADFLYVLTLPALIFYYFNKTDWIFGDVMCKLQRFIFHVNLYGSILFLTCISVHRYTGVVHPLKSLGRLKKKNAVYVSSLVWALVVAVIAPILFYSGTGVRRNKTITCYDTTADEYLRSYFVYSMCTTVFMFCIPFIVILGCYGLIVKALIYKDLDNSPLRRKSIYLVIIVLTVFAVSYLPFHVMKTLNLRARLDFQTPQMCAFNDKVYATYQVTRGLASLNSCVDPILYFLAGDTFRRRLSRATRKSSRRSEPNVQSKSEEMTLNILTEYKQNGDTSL
Sequence of P2Y purinoceptor 1 (Meleagris gallopavo) (P49652 whole entry): as above

SMILES | IC50 [2] | IC50 [3] | IC50 [4] | IC50 [5] | inhibition [6] | inhibition [7] | inhibition [8] | other results
Cc1nc(/N=N/c2ccc(C(=O)O)cc2)c2c(c1O)COP(=O)(O)OC2 |  |  |  |  |  |  |  | inhibition [1]: 39%
Cc1nc(/N=N/c2cc(S(=O)(=O)O)ccc2Cl)c2c(c1O)COP(=O)(O)OC2 |  |  |  |  |  |  |  | inhibition [1]: 43%
Cc1nc(/N=N/c2ccc(C(=O)O)cc2)c(CCP(=O)(O)O)c(C=O)c1O | 100 µM | 145 nM | 20 nM | 2400 nM |  |  |  | 
Cc1nc(/N=N/c2ccccc2)c(COP(=O)(O)O)c(COP(=O)(O)O)c1O | > 100 µM |  |  |  |  |  |  | inhibition [1]: 50%
Cc1nc(/N=N/c2cc(S(=O)(=O)O)ccc2Cl)c(CP(=O)(O)O)c(C=O)c1O |  |  |  |  | -5% | 40% | -8% | 
Cc1nc(/N=N/c2cc(S(=O)(=O)O)ccc2S(=O)(=O)O)c(CP(=O)(O)O)c(C=O)c1O | 46 µM | 340 nM | 12 nM | 1100 nM | 51% | 100% | 28% | 
Cc1nc(/N=N/c2cc(S(=O)(=O)O)ccc2Cl)c(COP(=O)(O)O)c(COP(=O)(O)O)c1O | 100 µM |  |  |  | -1% | 12% | -5% | inhibition [9]: 30%; inhibition [1]: 78%
Cc1nc(/N=N/c2ccccc2)c2c(c1O)COP(=O)(O)OC2 |  |  |  |  |  |  |  | Inhibition activity [10]: inactive; IA [11]: inactive
Cc1ncc(COP(=O)(O)O)c(COP(=O)(O)O)c1O |  |  |  |  |  |  |  | Inhibition activity [10]: inactive; IA [11]: inactive
Cc1nc(/N=N/c2ccc(C(=O)O)cc2)c(CP(=O)(O)O)c(C=O)c1O |  | 128 nM | 8.1 nM | 150 nM |  |  |  | 
Cc1nc(/N=N/c2cc(S(=O)(=O)O)ccc2S(=O)(=O)O)c(COP(=O)(O)O)c(COP(=O)(O)O)c1O | 100 µM |  |  |  | -1% | 15% | -7% | inhibition [1]: 27%
Cc1nc(/N=N/c2ccc(C(=O)O)cc2)c(COP(=O)(O)O)c(C=O)c1O | 100 µM | 140 nM | 9.4 nM | 11900 nM |  |  |  | 
Cc1nc(/N=N/c2cc(S(=O)(=O)O)ccc2S(=O)(=O)O)c2c(c1O)COP(=O)(O)OC2 |  |  |  |  | -1% | 17% | -5% | Inhibition activity [10]: inactive; IA [12]: inactive
Cc1nc(/N=N/c2ccc(P(=O)(O)O)cc2)c(CP(=O)(O)O)c(C=O)c1O | 27 µM | 36 nM | 12 nM | 948 nM |  |  |  | 
Cc1nc(/N=N/c2cc(S(=O)(=O)O)ccc2S(=O)(=O)O)c(COP(=O)(O)O)c(C=O)c1O [ISOPPADS] | 21.4 µM |  | 43 nM | 398 nM |  | 100% | 67% | inhibition [13]: 81%
CNc1ncnc2c1ncn2[C@H]1C[C@H](OP(=O)(O)O)[C@@H](COP(=O)(O)O)O1 |  |  |  |  | 37% | 100% | 24% | 
Cc1nc(/N=N/c2cc(C(=O)O)ccc2C(=O)O)c(CP(=O)(O)O)c(C=O)c1O |  | 330 nM | 37 nM | 486 nM |  |  |  | 
Cc1nc(/N=N/c2cc(CP(=O)(O)O)cc(CP(=O)(O)O)c2)c(CP(=O)(O)O)c(C=O)c1O | 14.5 µM | 25 nM | 11 nM | 280 nM | 0% | 84% | -5% | 
Cc1ncc2c(c1O)COP(=O)(O)OC2 |  |  |  |  |  |  |  | Inhibition activity [10]: inactive; IA [12]: inactive; IA [14]: inactive
CC(=O)Oc1c(C)nc(/N=N/c2cc(S(=O)(=O)O)ccc2S(=O)(=O)O)c2c1COP(=O)(O)OC2 |  |  |  |  |  |  |  | IA [11]: inactive

From ChEMBL document CHEMBL1134335, “Structure-activity relationships of pyridoxal phosphate derivatives as potent and selective antagonists of P2X1 receptors” (J Med Chem, 2001)
